Screens (PubChem BioAssay)
Rows were chosen to be rich in hits. Some 2.4% of all compounds tested hit in one or more screens of this group.
STEP inh: blocks human striatal-enriched tyrosine phosphatase; 0.25% of 360,000 active; inhibition, % at 20 µM; P54829; recombinant STEP, OMFP fluorogenic substrate, fluorescence; AID 588621;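 active means inhibition at 20 µM, scaled per plate between control wells, above about 37%, limit read from the data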
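material = STEP tyrosine phosphatase | reagent = fluorogenic phosphatase substrate OMFP at 25 µM final | doses = single compound dose of 20 µM, 1% DMSO final | schedule = 20 min reaction, room temperature, in the dark | measured by = fluorescence, 480/540 nm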
SUMO1-SIM PPI: alters human SUMO1 binding to SIM partners; SUMO1 binding to a labelled peptide, TR-FRET, 1 h; inhibition, % at 20 µM; 0.33% of 360,000 active; in the data active means inhibition above about 37%
DNMT1 block: DNMT1 (human) enzyme inhibition | inhibition (reported as % activation of signal), % at 10 µM | DNMT1 molecular beacon, Hinp1I cleavage, fluorescence | P26358 | 0.83% of 360,000 active | AID 588458; in the data active means inhibition above about 50%
Target sequence (P26358 504-1616 limits assumed): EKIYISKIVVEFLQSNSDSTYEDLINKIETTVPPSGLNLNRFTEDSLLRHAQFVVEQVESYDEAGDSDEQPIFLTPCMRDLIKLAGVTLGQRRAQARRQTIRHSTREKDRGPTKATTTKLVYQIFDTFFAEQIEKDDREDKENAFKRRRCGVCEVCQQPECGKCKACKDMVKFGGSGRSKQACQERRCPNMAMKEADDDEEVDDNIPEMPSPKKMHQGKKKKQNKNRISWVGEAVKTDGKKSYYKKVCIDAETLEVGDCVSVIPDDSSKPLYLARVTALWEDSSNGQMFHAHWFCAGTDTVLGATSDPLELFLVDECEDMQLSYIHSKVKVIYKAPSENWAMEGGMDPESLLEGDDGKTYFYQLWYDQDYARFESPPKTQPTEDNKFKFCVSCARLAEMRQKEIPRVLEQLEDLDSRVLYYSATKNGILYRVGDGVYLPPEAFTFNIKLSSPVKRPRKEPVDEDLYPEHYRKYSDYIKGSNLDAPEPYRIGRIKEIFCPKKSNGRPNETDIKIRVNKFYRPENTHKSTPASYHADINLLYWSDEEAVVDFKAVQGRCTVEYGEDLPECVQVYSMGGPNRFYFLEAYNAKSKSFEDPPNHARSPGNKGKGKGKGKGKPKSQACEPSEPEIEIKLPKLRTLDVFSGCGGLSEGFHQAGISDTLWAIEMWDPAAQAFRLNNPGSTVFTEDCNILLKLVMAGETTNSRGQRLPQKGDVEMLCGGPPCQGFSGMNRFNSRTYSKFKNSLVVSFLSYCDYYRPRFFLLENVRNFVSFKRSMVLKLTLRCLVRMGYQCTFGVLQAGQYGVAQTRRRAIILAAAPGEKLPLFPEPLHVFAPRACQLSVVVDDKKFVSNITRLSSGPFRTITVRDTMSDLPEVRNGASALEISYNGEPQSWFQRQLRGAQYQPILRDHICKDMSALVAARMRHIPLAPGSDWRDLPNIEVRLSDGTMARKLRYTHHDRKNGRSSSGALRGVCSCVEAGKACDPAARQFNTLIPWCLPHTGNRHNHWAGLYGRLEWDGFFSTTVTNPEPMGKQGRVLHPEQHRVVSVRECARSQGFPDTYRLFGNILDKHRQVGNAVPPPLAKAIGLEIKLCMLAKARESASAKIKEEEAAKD
Scp1 inh: inhibitors of human Scp-1 phosphatase. Recombinant Scp1, phosphopeptide, malachite green phosphate absorbance. inhibition, % at 20 µM. 0.88% of 340,000 active;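 active means inhibition above about 50% at 20 µM, limit read from the data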
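Material – SCP-1 phosphatase catalytic domain, residues 76-261 · Buffer or medium – Acidic Tris acetate buffer with magnesium and detergent · Also added – Phospho 17-mer peptide substrate · Compound – single 20 µM dose, 1% DMSO · Times – 45 min room-temperature reaction, 5 min colour, 30 min stabiliser · Technique – Phosphate-binding colour reagent, absorbance read at 630 nm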
NadD block: NadD (S. aureus) enzyme inhibition; purified NadD enzyme, colorimetric absorbance read-out; inhibition, % at 20 µM; 0.78% of 360,000 active; AID 602399; in the data active means inhibition above about 26%
LMPTP block: blocks human LMPTP phosphatase; 0.22% of 360,000 active; P24666; recombinant LMPTP-A, OMFP fluorogenic substrate, fluorescence intensity; AID 651560; inhibition, % at 20 µM;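 active means compounds that cut the enzyme signal by at least half of the control window in the single-dose screen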
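Assay system: LMPTP-A phosphatase enzyme | Input: 0.625 nM enzyme | Also added: Fluorogenic phosphatase substrate OMFP at 400 µM final | Compound dosing: One test concentration per compound, 20 µM, with 3% DMSO overall | Schedule: 50 min enzyme reaction at room temperature, protected from light | Signal: Fluorescence intensity | Benchmarks: no-enzyme and uninhibited controls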
Beacon interf DR: shows spectral interference in the DNMT1 beacon assay. shares compounds with DNMT1 block. molecular beacon fluorescence, spectral interference counter-screen. IC50, µM. 200 tested, under 10 active
DNMT1 inh conf: confirmation of human DNMT1 inhibitors. shares compounds with DNMT1 block. AID 602385. DNMT1 molecular beacon HinP1I cleavage, fluorescence. 8% of 2,300 active. inhibition, % at 10 µM;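 active means average inhibition of at least 30% in the single-concentration confirmation test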
Beacon interf: shows spectral interference in the DNMT1 beacon assay | shares compounds with DNMT1 block | DNMT1 molecular beacon spectral interference counterscreen, fluorescence 485/520 | activation (fluorescence interference), % at 10 µM | 1% of 2,300 active | AID 602387;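 active means activation of at least 30% at 10 µM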;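 further: DNMT1 catalytic domain with a HinP1I cleavage step and a FAM/dabcyl DNA beacon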
STEP conf: STEP (human) phosphatase inhibition, single concentration confirmation; 32% of 520 active; recombinant STEP, OMFP fluorogenic substrate, fluorescence; shares compounds with STEP inh; inhibition, % at 20 µM
NadD inh conf: confirmation of Staphylococcus aureus NadD inhibitors; shares compounds with NadD block; purified S. aureus NadD, colorimetric enzyme assay; inhibition, % at 20 µM; 13% of 2,000 active; AID 624309; in the data active means inhibition mostly above about 42%, no sharp cut-off; inactive means mostly below about 42%
Large screens that a line does not name were inactive (follow-up assays come after a bar, where shown). Unless noted, how the calls were made is not given here.

CN(CC(=O)Nc1cccc(F)c1)C(=O)CCCN1C(=O)c2cccc3cccc(c23)C1=O	none
COc1cccc(C(=O)C2CCCN(C(=O)CCC3=NNC(=O)CC3)C2)c1 (stereo unspecified)	none
O=C(N/N=C/c1ccc([N+](=O)[O-])o1)c1cc(-c2ccc(-c3ccccc3)cc2)nc2ccccc12	DNMT1 block 79, NadD block 70 | DNMT1 inh conf inactive | Beacon interf inactive | NadD inh conf inactive
COc1ccccc1Cc1c(-c2ccco2)nc2ccc(Br)cn12	DNMT1 block 71, NadD block 45 (no result: Scp1 inh) | DNMT1 inh conf inactive | Beacon interf inactive | NadD inh conf inactive
CC(=O)Oc1ccc(N(C(C)=O)S(=O)(=O)c2ccc(C)c([N+](=O)[O-])c2)cc1	none
CCOC(=O)C1CCCCN1Cc1ccc(OC)c(OC)c1 (stereo unspecified)	none
Clc1ccccc1-c1ccc(/C=N/Nc2nncc(-c3ccccc3)n2)o1	DNMT1 block 69, NadD block 32 | DNMT1 inh conf inactive | Beacon interf inactive | NadD inh conf inactive
O=C(N/N=C/c1ccc(F)cc1)c1cc(-c2ccco2)nc2ccccc12	DNMT1 block 105, Scp1 inh 81, NadD block 45, LMPTP block 61 | Beacon interf DR inactive | DNMT1 inh conf 48 | Beacon interf inactive | NadD inh conf 81
N#C/C(=C\c1ccc(-c2ccc([N+](=O)[O-])cc2)o1)C(=O)Nc1nc(-c2cccs2)cs1	DNMT1 block 95, NadD block 40 | DNMT1 inh conf inactive | Beacon interf inactive | NadD inh conf inactive
Cc1cc(Cl)nc2c(C(C)C)cccc12	none
Cc1cccc(C(C)C)c1NC(=O)CN1C(=O)NC2(CCc3ccccc32)C1=O (stereo unspecified)	none
CCN(CC)C(=O)CSc1nnnn1-c1ccc(F)c(Cl)c1	none
O=C(NCc1ccc2c(c1)OCO2)C1CCN(c2nccc(C(F)(F)F)n2)CC1	none
Cc1cccc(OCC(=O)Nc2ccc(N3CCCC3)cc2)c1C	DNMT1 block 59, NadD block 43 | Beacon interf DR inactive | DNMT1 inh conf inactive | Beacon interf inactive | NadD inh conf inactive
Cc1nc(Cc2nnc(SCC(=O)N3c4ccccc4NC(=O)C3(C)C)o2)cs1	none (no result: Scp1 inh)
O=[N+]([O-])c1ccccc1/C=C/C=N/n1c(-c2cc(-c3ccccc3)n[nH]2)n[nH]c1=S	DNMT1 block 53, NadD block 42 | DNMT1 inh conf inactive | Beacon interf inactive | NadD inh conf inactive
CC(=O)N1CCOc2ccc(S(=O)(=O)NCc3ccc(C)cc3)cc21	none
Cc1ccc(OCC(=O)Nc2ccc(N3CCCC3)cc2)cc1C	DNMT1 block 67, NadD block 32 | DNMT1 inh conf inactive | Beacon interf inactive | NadD inh conf inactive
NS(=O)(=O)c1ccc(N/N=C/c2cn(-c3ccccc3)nc2-c2cccs2)c([N+](=O)[O-])c1	NadD block 36 | DNMT1 inh conf inactive | Beacon interf inactive | NadD inh conf inactive
O=C(Cn1c2ccccc2c(=O)c2ccccc21)N/N=C/c1cc([N+](=O)[O-])ccc1N1CCCCCC1	STEP inh 89, DNMT1 block 72, Scp1 inh 87, NadD block 50, LMPTP block 66 | DNMT1 inh conf inactive | Beacon interf inactive | STEP conf inactive | NadD inh conf inactive
Cc1nn2c(N)c(-c3ccccc3)cnc2c1-c1ccccc1	none
Cc1ccc(OCC(=O)c2cc(C)n(Cc3cccs3)c2C)c([N+](=O)[O-])n1	none
NC(=S)NN=C1c2cc(Cl)ccc2-c2c1cc(Cl)cc2[N+](=O)[O-]	DNMT1 block 51, NadD block 35 | DNMT1 inh conf inactive | Beacon interf inactive | NadD inh conf inactive
COc1ccc(Oc2c(OC)cc(NCc3ccc(CN)cc3)c3ncccc23)cc1	DNMT1 block 95, NadD block 70 (no result: Scp1 inh) | Beacon interf DR inactive | DNMT1 inh conf 33 | Beacon interf inactive | NadD inh conf 66
O=C(/C=C/c1ccco1)NC(=S)Nc1cc(-c2nc3ccccc3s2)ccc1Cl	DNMT1 block 98, NadD block 52 | DNMT1 inh conf inactive | Beacon interf inactive | NadD inh conf inactive
C[C@H]1c2cccc(O)c2C(O)=C2C(=O)[C@]3(O)C(O)=C(C(N)=O)C(=O)[C@@H](N(C)C)C3[C@@H](O)C21 (stereo partly specified)	none
COCCCn1c(SCC(=O)Nc2ccc(C)cc2)nc2ccccc2c1=O	none
COc1ccc(-c2csc(NC(=S)NC(=O)/C=C/c3ccco3)n2)cc1Br	none
C=C(C)[C@@H]1CC[C@]2(C(=O)O)CC[C@]3(C)[C@H](CC[C@@H]4[C@@]5(C)CC[C@H](O)C(C)(C)[C@@H]5CC[C@]43C)[C@@H]12	DNMT1 block 53, NadD block 53 | DNMT1 inh conf inactive | Beacon interf inactive | NadD inh conf inactive
Cc1c(NS(=O)(=O)c2ccc(NCCN3CCOCC3)c([N+](=O)[O-])c2)c(=O)n(-c2ccccc2)n1C	none
Cc1csc(N=Cc2ccc([N+](=O)[O-])o2)n1	DNMT1 block 86, NadD block 36 (no result: Scp1 inh) | DNMT1 inh conf inactive | Beacon interf inactive | NadD inh conf inactive
CC1CC(=O)Nc2ccccc2N1C(=O)CSc1nnnn1C(C)C (stereo unspecified)	none
C/C(Cc1ccccc1)=N\NC(=O)CNC(=O)c1ccccc1Br	none
Clc1ccc(C2=NCCN2)cc1	none
c1ccc(-c2cc(-c3nnc4n3N=C(c3ccc5ccccc5c3)CS4)[nH]n2)cc1	DNMT1 block 55, NadD block 55 | DNMT1 inh conf inactive | Beacon interf inactive | NadD inh conf inactive
C#Cc1ccc([C@@H]2C=C(C(=O)NCc3ccccc3)O[C@H](OCCCCO)C2)cc1	DNMT1 block 54, NadD block 39 | DNMT1 inh conf inactive | Beacon interf inactive | NadD inh conf inactive
